Runt-CBFb FRET – inhibitors of human RUNX1 Runt domain binding to CBFb; 220,000 tested, 0.46% active; Cerulean-Runt/Venus-CBFb FRET ratio 530/480, 1 h; AID 1496; Q01196+Q13951; inhibition, % at 20 µM;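 active means inhibition over about 50% at 20 µM in the single-dose screen, limit read from the data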;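 further: 0% = DMSO wells and 100% = excess unlabeled CBFb competitor control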
Target sequence (Q01196 whole entry, looked up, the tested form may be a part): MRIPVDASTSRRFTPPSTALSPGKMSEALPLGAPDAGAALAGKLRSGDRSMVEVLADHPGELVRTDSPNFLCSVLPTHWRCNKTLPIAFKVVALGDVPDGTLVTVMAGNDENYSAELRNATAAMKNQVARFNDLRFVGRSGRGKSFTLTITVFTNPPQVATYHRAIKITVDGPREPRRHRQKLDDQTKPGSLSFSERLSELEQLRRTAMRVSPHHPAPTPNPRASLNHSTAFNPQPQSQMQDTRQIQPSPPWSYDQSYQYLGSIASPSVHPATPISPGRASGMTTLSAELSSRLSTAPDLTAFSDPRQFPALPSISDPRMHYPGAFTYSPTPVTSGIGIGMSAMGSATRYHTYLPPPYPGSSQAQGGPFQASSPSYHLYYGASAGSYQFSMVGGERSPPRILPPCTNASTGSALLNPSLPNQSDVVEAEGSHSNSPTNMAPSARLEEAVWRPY
Target sequence (Q13951 whole entry, looked up, the tested form may be a part): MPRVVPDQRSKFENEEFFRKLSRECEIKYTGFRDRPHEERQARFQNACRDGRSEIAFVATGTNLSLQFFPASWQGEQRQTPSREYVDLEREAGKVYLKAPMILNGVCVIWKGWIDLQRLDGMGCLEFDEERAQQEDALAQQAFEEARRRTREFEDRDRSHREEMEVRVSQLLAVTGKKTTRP
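Assay system: Cerulean-Runt domain fusion protein, energy donor; Signal: fluorescence energy transfer, 422 nm excitation, 530/480 nm emission; Timing: 1 h compound exposure, room temperature; Control set: unlabeled CBFb; Medium: Tris buffer pH 7.5 with salts and BSA; Compound: single test concentration of 20 µM, 1% DMSO final; Probe or stimulus: Venus-CBFb 100 nM.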
Hck-Nef inh – blocks Nef-activated human Hck kinase | 220,000 tested, 0.68% active | P08631 | inhibition, % at 20 µM | AID 463187 | Recombinant Hck-YEEI plus Nef, Z-Lyte FRET kinase assay;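 active means Hck-Nef kinase inhibition above about 50%, limit read from the data; inactive means inhibition below that limit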;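 further: 0% = DMSO with Hck plus Nef and 100% = Hck alone without Nef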
Runt-SMMHC FRET – Runt domain-CBFb-SMMHC interaction inhibition | inhibition, % at 20 µM | Q01196+Q13951 | 220,000 tested, 0.74% active | AID 1434 | Cerulean-Runt/Venus-CBFb-SMMHC FRET ratio 530/480, 1 h;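 active means mean inhibition across duplicate retests at 20 µM reaching about 50%, limit read from the data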;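 further: 0% = DMSO wells and 100% = wells with excess untagged CBFb-SMMHC; inhibitors lower the FRET ratio by blocking Runt binding to CBFb-SMMHC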
RanGTP-Imp inh – disruptors of Ran-importin-beta complex formation – biochemical, FRET, CFP-Ran, YFP-importin-beta, homogeneous, primary screen; cell-free CFP-Ran/YFP-importin-beta FRET ratio; inhibition, % (test concentration not listed); 300,000 tested, 1.1% active;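 active means more than half of the replicate wells show a fall in the fluorescence ratio signal beyond about 16%, limit read from the data, passing the limit was not always enough; inconclusive means exactly half of the replicate wells pass the set limit; inactive means fewer than half of replicates pass the limit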;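 further: 0% = DMSO wells and 100% = Ran loaded with GDP instead of GTP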
Hck-Nef confirm – Hck-Nef kinase inhibition, confirmation | shares compounds with Hck-Nef inh | Recombinant Hck-YEEI:Nef, Z-Lyte FRET kinase assay | calls only at 10 µM | 1,300 tested, 28% active;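 active means average inhibition of at least 50%, with Z-scores no higher than 3 in both the phospho-tyrosine peptide and fluorescence counterscreens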
Starred values were filed as active, the others as inactive; i = inactive; ? = inconclusive; . = not tested or not shown; + = active, no number. Sampled rows, rich in hits. Any-hit rate of the full collection: about 1.8%.

SMILES | Runt-CBFb FRET | Hck-Nef inh | Runt-SMMHC FRET | RanGTP-Imp inh | Hck-Nef confirm
Cc1cc(NC(=O)c2ccc(S(=O)(=O)N3CCOCC3)cc2)no1 | 0.4 | 20.7 | -0.6 | -0.1 | .
CCOc1ccc(S(=O)(=O)N2CCCCC2)c(C)c1C | -4.3 | 82.8* | -4.3 | 3.8 | i
C(=N\Nc1ncnc2sc3c(c12)CCC3)/c1ccncc1 | -3.6 | 50.6* | 1.1 | -0.9 | i
O=C(NN1C(=O)/C(=C/C=C/c2ccco2)SC1=S)c1ccncc1 | 36.8 | 90.4* | -2.6 | -4.0 | i
O=C(COc1ccccc1)Nc1nc2c(s1)CCCC2 | . | . | . | -1.8 | .
CCN1CCN(Cc2ccc(NC(=O)c3ccc(C)c(NC(=O)c4nccnc4N)c3)cc2C(F)(F)F)CC1 | 3.1 | 55.6* | -2.8 | -1.8 | i
Cc1ccc(S(=O)(=O)c2c(N)n(CCN3CCOCC3)c3nc4ccccc4nc23)cc1C | 10.2 | 9.0 | -0.2 | -0.1 | .
Cc1cccc(NNC(N)=S)c1C | 6.4 | 9.0 | 2.0 | 1.7 | .
CC(=O)c1ccc(NC(=O)CN(c2c(C)cccc2C)S(C)(=O)=O)cc1 | . | . | . | -1.5 | .
COc1cc(-c2cc(=O)c3c(O)cc(O)cc3o2)ccc1O | -20.2 | 54.3* | -76.8 | 10.1 | i
COCCNc1nc(-c2cc(C)n(CCc3ccc(OC)cc3)c2C)cs1 | . | 50.7* | -12.8 | 2.5 | i
Cc1ccc(CN2CCN(Cc3cnc(N4CCOCC4)s3)CC2CCO)o1 (stereo unspecified) | 1.3 | 60.7* | -3.3 | ? | i
COc1ccc(C2=CC3=C(Br)C(=O)C(C)(OC(=O)C4CCCC4)C(=O)C3=CO2)cc1 (stereo unspecified) | 63.6* | 82.1* | 18.4 | -5.0 | +
NC(=S)n1[nH]c(-c2ccc([N+](=O)[O-])cc2)c(N=Nc2cccc(Cl)c2)c1=O | -8.6 | . | -7.6 | -6.5 | +
CCOc1ccc(S(=O)(=O)NN2Cc3ccccc3C2=N)cc1 | 1.1 | 24.5 | -4.1 | -1.5 | .
CCCCn1c(=NC(=O)c2ccco2)c(C(=O)OCC)cc2c(=O)n3ccccc3nc21 | 9.9 | 25.6 | 46.5 | -3.0 | .
Cn1c2ccccc2c(=O)c2ccc(C#CC3(N)CCCCC3)cc21 | . | . | . | 163.4* | .
CC1(C)CC(=O)C2=C(C1)OC(N)=C(C#N)C2c1ccccc1 (stereo unspecified) | -0.5 | 1.5 | -0.7 | ? | .
CN1CCc2c(sc(NC(=O)C3CCCCC3)c2C(N)=O)C1 | . | . | . | 147.2* | .
N#Cc1ccc2[nH]cc(CCO)c2c1 | . | . | . | 1.0 | .
O=C(O)c1ccc2nc(-c3ccco3)c(-c3ccco3)nc2c1 | 45.9 | 51.8* | 8.5 | . | i
O=C1NC2=C(C(=O)CCC2)C(c2ccc(OC(F)F)cc2)N1 (stereo unspecified) | . | . | . | -0.8 | .
C=CCn1c(=N)c(C(=O)OCC)cc2c(=O)n3cc(C)ccc3nc21 | 11.7 | . | 38.3 | . | .
CCC/C=N/NC(=O)c1ccc(F)cc1 | -0.7 | 18.3 | -2.0 | -1.5 | .
CN1CCc2c(sc(NC(=O)Cc3ccc(F)cc3)c2C(N)=O)C1 | . | . | . | 130.7* | .
Cc1ccc(NC(=O)CN2C(=O)N/C(=C/c3cc(C)n(-c4ccc(C(=O)O)cc4)c3C)C2=O)cc1 | 0.1 | 55.8* | -8.4 | . | i
CCN1CCc2c(sc(NC(=O)c3ccc(S(=O)(=O)N4CCOCC4)cc3)c2C(N)=O)C1 | 8.8 | -4.3 | 16.1 | ? | .
COCCCNC(=O)COc1ccc2oc3c(c2c1)CCCC3 | . | . | . | -0.6 | .
COc1ccc(C2=CC3=C(Br)C(=O)C(C)(OC(=O)c4ccc(Cl)nc4)C(=O)C3=CO2)cc1 (stereo unspecified) | 1.9 | 94.0* | 1.8 | -4.9 | +
COC(=O)c1ccc2nc(NC(=O)C3CC3)sc2c1 | . | . | . | -0.3 | .

Screens (PubChem)
